Data set [1] in a line: Cytotoxicity against african green monkey Vero cells after 66 hrs. The format is cell-based. The settings on record: chlorocebus sabaeus. The method, boiled down: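 Confluent Vero monolayers in DMEM with 10% calf serum received triplicate serial dilutions of DMSO-dissolved samples at 1–100 µg/ml, with higher levels where needed. The cytotoxic concentration is reported as CD50.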

Data set [2] relates to Human alphaherpesvirus 1. Kind of data set: Antiviral activity against HSV1 in african green monkey Vero cells assessed as reduction in number of plaques after 66 hrs. It is filed as functional, organism-based. The method in brief: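 Confluent Vero monolayers were seeded at 2 × 10^4 cells/well in DMEM with 10% calf serum. Samples were dissolved in DMSO, diluted in medium and added in triplicate at 100, 50, 20, 10, 5, 2 and 1 µg/ml, with 30 PFU HS-1 per well. Wells were incubated 66 h at 37° under ~15% CO2, then formaldehyde-fixed, crystal violet-stained and scored visually. The value is the lowest concentration giving the stated % plaque reduction.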

For data set [3], the system named is Human alphaherpesvirus 1. In words: Antiviral activity against HSV1 in african green monkey Vero cells assessed as reduction in number of plaques at 0.1 mg/ml after 66 hrs. It is filed as functional. More on the design: scale not given: the % may be the effect or the level left. The method in brief: (§1)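 Vero cells seeded at 2 × 10^4 per 200 µl well in DMEM with 10% calf serum, grown to confluence at 37° under ~15% CO2. Medium replaced with compound dilutions in triplicate, each well inoculated with 30 PFU HSV-1. Incubated 66 h, then formaldehyde-fixed and crystal violet-stained. Plaque reduction was scored visually.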

The test system of data set [4] is Human alphaherpesvirus 1. In words: Antiviral activity against HSV1 in african green monkey Vero cells assessed as reduction in number of plaques at 0.005 mg/ml after 66 hrs. It is filed as functional. More on the design: scale not given: the % may be the effect or the level left. The method, boiled down:
as §1

We go through twelve compounds from ChEMBL document CHEMBL1150199, “Preparation, characterization, and antiviral activity of microbial metabolites of stemodin” (J Nat Prod, 1991).

In brackets after ≈: the same amount, converted by molar mass. Activity calls are given as the source filed them. No cut-off for these calls is given here.

On to `CC1(C)C[C@H](O)C[C@@]2(C)[C@H]1C[C@H](O)[C@@]1(O)C[C@H]3C[C@@]21CC[C@]3(C)O`, for which the midpoint of cytotoxicity in data set [1], the CC50 at 66 h, lay at 40 µg/mL (≈ 118 µM). In data set [2], the result was inactive.

As to `CC1(C)C[C@H](O)C[C@@]2(C)[C@H]1CC[C@@]1(O)C[C@H]3C[C@]12CC[C@]3(C)O`, the CC50 at 66 h in data set [1] was 300 µg/mL (≈ 930 µM). In data set [3], the Activity was found to be 93%.

The compound `CC1(C)C[C@H](O)C[C@@]2(C)[C@H]1C[C@H](O)[C@H]1C[C@H]3C[C@]12CC[C@]3(C)O` displayed a CC50 at 66 h in data set [1] of 70 µg/mL (≈ 217 µM). Besides, the result in data set [2] was inactive.

With `CC1(C)C[C@H](O)C[C@@]2(C)[C@H]1CC[C@H]1C[C@@]3(O)C[C@]12CC[C@]3(C)O`, the CC50 at 66 h in data set [1] is 150 µg/mL (≈ 465 µM). Besides, in data set [3], the Activity came out at 27%.

In the case of `CC1(C)C[C@H](O)C[C@@]2(C)[C@H]1C[C@@H](O)[C@H]1C[C@H]3C[C@]12CC[C@]3(C)O`, in data set [1], the CC50 at 66 h turned out to be 200 µg/mL (≈ 620 µM). In addition, in data set [3], the Activity came out at 33%.

Consider `C[C@]1(CO)C[C@H](O)C[C@@]2(C)[C@H]1CC[C@H]1C[C@H]3C[C@]12CC[C@@]3(O)CO`, for which the CC50 at 66 h in data set [1] is greater than 399 µg/mL.

In data set [1], `C[C@@]1(CO)[C@H](O)CC[C@@]2(C)[C@H]1CC[C@H]1C[C@@H]3C[C@@]12CC[C@]3(O)CO` [APHIDICOLIN] showed a CC50 at 66 h of 200 µg/mL (≈ 591 µM). Further, the Activity in data set [4] is 100%.

Regarding `C[C@]1(CO)C[C@H](O)C[C@@]2(C)[C@H]1CC[C@H]1C[C@H]3C[C@]12CC[C@]3(C)O`, in data set [1], the CC50 at 66 h was greater than 399 µg/mL.

With `C[C@@]1(CO)C[C@H](O)C[C@@]2(C)[C@H]1CC[C@H]1C[C@H]3[C@H](O)[C@]12CC[C@]3(C)O`, the CC50 at 66 h in data set [1] stood at 70 µg/mL (≈ 207 µM). The result in data set [2] was inactive.

Regarding `C[C@@]1(CO)C[C@H](O)C[C@@]2(C)[C@H]1CC[C@H]1C[C@H]3C[C@]12CC[C@]3(C)O`, the CC50 at 66 h in data set [1] was 200 µg/mL (≈ 620 µM). For the same compound, in data set [3], the Activity came to 67%.

For the compound `C[C@@]1(CO)C[C@H](O)C[C@@]2(C)[C@H]1CC[C@@]1(O)C[C@H]3C[C@]12CC[C@]3(C)O`, the CC50 at 66 h in data set [1] was determined as 660 µg/mL (≈ 1950 µM). Moreover, in data set [2], the outcome was inactive.

In data set [1], `CC1(C)C[C@H](O)C[C@@]2(C)[C@H]1CC[C@H]1C[C@H]3C[C@]12CC[C@]3(C)O` [STEMODIN] registered a CC50 at 66 h of 40 µg/mL (≈ 131 µM).

One may read the CC50 as the concentration giving 50% cytotoxicity.
